“Also recorded” adds a separate entry of the source. Where two headings read alike, the source gives them in different places.
Columns and labels:
hSERT [1] = biological target: T1, hSERT (Homo sapiens, UniProt P31645); assay: Inhibition of hSERT-mediated [3H]5-HT uptake into human platelets; format: cell-based
hNET [2] = biological target: T2, hNET (Homo sapiens, UniProt P23975); assay: Inhibition of hNET-mediated [3H]NE uptake into C6-hNET cells; format: cell-based
hDAT = hDAT (Homo sapiens, UniProt Q01959); assay: Inhibition of hDAT-mediated [3H]DA uptake into HEK293-hDAT cells; format: cell-based
hDAT, sequence (Q01959 whole entry): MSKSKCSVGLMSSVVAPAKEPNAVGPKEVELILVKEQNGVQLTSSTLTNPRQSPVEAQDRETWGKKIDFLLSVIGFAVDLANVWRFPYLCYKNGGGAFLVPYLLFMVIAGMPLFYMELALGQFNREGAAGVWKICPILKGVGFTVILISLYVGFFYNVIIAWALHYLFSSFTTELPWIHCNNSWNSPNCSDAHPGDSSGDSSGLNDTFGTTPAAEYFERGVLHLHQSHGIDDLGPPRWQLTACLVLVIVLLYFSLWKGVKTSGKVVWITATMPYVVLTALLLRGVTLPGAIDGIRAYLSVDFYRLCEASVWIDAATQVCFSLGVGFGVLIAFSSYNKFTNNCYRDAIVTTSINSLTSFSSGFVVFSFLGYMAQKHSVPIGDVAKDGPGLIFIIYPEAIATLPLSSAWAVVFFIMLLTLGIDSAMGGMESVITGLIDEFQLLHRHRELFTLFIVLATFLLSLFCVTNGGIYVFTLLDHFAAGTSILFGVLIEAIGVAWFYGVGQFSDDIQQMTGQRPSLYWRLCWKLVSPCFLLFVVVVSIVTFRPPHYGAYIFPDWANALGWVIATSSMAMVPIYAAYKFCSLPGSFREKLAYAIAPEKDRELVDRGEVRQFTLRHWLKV

rNET = rNET (Rattus norvegicus, UniProt Q63380); assay: Drug-evoked [3H]MPP+ release via rNET in rat brain synaptosomes; format: biochemical
rNET, sequence (Q63380 1-617): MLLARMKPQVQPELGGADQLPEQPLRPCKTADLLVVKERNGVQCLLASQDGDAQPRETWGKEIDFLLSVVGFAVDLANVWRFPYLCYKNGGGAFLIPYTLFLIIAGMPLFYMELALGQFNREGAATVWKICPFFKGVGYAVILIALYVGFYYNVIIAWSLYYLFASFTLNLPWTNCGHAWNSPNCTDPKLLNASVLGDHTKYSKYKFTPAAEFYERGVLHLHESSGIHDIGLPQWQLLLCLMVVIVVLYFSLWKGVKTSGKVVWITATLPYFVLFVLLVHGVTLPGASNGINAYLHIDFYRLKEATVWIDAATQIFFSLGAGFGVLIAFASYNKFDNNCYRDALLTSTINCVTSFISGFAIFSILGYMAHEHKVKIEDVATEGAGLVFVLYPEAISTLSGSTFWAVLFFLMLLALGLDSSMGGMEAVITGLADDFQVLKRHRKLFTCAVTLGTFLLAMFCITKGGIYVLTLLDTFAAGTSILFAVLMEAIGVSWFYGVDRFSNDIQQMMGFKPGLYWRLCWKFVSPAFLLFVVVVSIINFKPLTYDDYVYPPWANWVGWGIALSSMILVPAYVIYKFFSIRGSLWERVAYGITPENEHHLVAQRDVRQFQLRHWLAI

rDAT [3] = biological target: T3, rDAT (Rattus norvegicus, UniProt P23977); assay: Drug-evoked [3H]MPP+ release via rDAT in rat striatal synaptosomes; format: biochemical
T3 sequence (P23977 whole entry): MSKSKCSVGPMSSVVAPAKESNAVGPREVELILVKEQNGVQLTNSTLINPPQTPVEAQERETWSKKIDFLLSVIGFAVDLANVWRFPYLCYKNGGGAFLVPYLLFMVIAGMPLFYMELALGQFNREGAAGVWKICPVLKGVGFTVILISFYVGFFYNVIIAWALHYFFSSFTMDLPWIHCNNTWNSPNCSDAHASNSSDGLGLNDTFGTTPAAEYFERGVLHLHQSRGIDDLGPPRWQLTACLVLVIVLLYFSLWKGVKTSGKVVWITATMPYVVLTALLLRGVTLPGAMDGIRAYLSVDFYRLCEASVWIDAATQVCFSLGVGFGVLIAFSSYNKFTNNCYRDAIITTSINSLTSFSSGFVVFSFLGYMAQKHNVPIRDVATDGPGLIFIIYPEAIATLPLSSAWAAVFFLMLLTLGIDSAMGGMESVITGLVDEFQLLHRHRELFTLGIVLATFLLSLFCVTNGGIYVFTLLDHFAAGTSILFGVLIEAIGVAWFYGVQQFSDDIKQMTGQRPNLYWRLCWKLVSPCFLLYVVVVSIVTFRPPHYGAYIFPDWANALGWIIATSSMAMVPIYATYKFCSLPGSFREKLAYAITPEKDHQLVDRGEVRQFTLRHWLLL

rSERT = rSERT (Rattus norvegicus, UniProt P31652); assay: Drug-evoked [3H]5-HT release via rSERT in rat brain synaptosomes; format: biochemical; settings: for Fold more potent than methcathinone as [3H]5-HT releasing agent: SERT release
rSERT, sequence (P31652 whole entry): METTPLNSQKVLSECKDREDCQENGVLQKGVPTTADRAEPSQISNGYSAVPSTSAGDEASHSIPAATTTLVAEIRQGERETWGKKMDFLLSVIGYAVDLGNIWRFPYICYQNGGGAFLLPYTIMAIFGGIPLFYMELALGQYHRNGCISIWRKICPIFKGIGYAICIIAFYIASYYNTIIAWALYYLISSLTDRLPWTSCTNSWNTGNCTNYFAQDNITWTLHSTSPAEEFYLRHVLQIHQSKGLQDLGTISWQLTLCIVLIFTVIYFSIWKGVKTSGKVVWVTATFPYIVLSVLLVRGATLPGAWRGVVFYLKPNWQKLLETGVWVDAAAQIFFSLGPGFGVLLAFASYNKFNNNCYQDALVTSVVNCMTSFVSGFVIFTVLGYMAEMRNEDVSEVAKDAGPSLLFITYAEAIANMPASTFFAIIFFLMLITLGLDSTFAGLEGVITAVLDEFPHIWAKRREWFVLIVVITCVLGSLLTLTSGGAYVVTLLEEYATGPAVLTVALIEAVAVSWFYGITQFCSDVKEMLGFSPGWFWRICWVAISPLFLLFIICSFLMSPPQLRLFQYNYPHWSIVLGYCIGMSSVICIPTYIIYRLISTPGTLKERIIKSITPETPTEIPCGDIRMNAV

hNET [4] = biological target: T2, hNET; settings: read-out: NET [3H]NE uptake inhibition IC50, ref Cozzi et al., 1999; cited from earlier work
hSERT [5] = biological target: T1, hSERT; settings: read-out: SERT [3H]5-HT uptake inhibition IC50, ref Cozzi et al., 1999; cited from earlier work
[6] = test system: extracellular 5-HT in nucleus accumbens; assay: In vivo microdialysis of nucleus accumbens, dialysate 5-HT; settings: rat, i.v.; for Effect on extracellular 5-HT in nucleus accumbens: methcathinone 0.3 then 1.0 mg/kg, 4-TFMAP 1.0 then 3.0 mg/kg
In short: (§1)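 Male Sprague-Dawley rats (300–350 g) under pentobarbital anaesthesia (60 mg/kg i.p.) get a jugular catheter and a nucleus accumbens guide cannula (1.6 mm lateral, 1.6 mm anterior to bregma, 6.0 mm below dura). Next morning, dialysate is collected every 20 min and assayed for DA and 5-HT by HPLC-ECD. After three stable baselines, two i.v. doses in saline (1 mL/kg) are given 60 min apart, with sampling for 120 min. Data are % of mean baseline; n=6 saline, 7 per drug; two-way ANOVA with Bonferroni.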

[7] = test system: extracellular dopamine in nucleus accumbens; assay: In vivo microdialysis of nucleus accumbens, dialysate dopamine; design: species or system rat; settings: i.v.; for Effect on extracellular dopamine in nucleus accumbens: rat, methcathinone 0.3 then 1.0 mg/kg, 4-TFMAP 1.0 then 3.0 mg/kg
In short: as §1

rDAT [8] = biological target: T3, rDAT; settings: read-out: DAT [3H]DA uptake inhibition IC50, ref Cozzi et al., 1999; cited from earlier work
[9] = test system: horizontal locomotor activity; settings: cited from earlier work; for Locomotor effects in vivo compared to methcathinone: ref Foley and Cozzi, 2003
human SERT = settings: read-out: KM as SERT substrate, racemic, ref Cozzi and Foley, 2003; cited from earlier work
[10] = test system: extracellular dopamine in nucleus accumbens; settings: ref Baumann et al., 2012; Kehr et al. (2011); cited from earlier work
[11] = test system: extracellular 5-HT in nucleus accumbens; settings: ref Baumann et al., 2012; Kehr et al. (2011); cited from earlier work
[12] = test system: horizontal locomotor activity; assay: Horizontal locomotor activity during microdialysis; format: in vivo; settings: rat, i.v.; methcathinone 0.3 then 1.0 mg/kg, 4-TFMAP 1.0 then 3.0 mg/kg
In short: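 Horizontal activity is recorded by a photobeam ring (2.54 cm spacing) in a 43 cm cubic arena, where rats stay overnight and during microdialysis. It is binned every 20 min, from 60 min before to 120 min after two sequential i.v. injections given 60 min apart (saline vehicle, 1 mL/kg). Data are normalized to % of three pre-injection bins and compared with saline controls (n=6; drugs n=7) by two-way ANOVA with Bonferroni.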

[13] = read-out: NET [3H]MPP+ release EC50, mean ±S.E.M.
[14] = SERT [3H]5-HT release EC50, rat brain synaptosomes, mean ±S.E.M.

T1 sequence (P31645 whole entry): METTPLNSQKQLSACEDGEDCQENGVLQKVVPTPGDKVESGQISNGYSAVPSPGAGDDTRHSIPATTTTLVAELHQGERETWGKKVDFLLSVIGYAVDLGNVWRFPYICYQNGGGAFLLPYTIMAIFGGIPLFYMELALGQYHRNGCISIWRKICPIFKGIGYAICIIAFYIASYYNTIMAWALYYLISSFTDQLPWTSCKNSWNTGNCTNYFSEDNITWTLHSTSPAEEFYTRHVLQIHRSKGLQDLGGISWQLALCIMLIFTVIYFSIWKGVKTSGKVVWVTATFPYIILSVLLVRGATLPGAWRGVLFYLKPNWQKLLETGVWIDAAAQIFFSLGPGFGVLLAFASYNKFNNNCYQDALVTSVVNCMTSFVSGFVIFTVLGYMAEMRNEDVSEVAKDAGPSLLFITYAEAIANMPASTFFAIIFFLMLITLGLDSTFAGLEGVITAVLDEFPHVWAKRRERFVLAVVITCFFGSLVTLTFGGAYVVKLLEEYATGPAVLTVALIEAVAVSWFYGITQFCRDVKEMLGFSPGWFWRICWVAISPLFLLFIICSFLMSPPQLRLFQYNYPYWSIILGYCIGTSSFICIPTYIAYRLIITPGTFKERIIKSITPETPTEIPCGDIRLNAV
T2 sequence (P23975 whole entry): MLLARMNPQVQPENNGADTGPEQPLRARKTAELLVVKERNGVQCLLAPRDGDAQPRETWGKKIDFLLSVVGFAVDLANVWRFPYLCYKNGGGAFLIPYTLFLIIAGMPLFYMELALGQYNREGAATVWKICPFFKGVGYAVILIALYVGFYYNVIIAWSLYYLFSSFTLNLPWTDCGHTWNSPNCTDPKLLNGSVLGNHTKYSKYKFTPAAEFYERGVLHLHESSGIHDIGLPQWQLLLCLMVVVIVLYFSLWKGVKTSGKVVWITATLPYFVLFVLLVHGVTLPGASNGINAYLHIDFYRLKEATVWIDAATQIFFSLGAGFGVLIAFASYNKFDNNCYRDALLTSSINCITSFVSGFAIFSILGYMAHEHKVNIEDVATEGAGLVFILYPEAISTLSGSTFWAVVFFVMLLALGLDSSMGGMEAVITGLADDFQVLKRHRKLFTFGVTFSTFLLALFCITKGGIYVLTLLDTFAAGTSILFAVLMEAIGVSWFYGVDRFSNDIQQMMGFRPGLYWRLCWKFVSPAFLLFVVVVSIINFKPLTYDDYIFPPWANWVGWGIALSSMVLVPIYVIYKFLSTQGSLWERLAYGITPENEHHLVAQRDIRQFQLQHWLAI

## CNC(C)C(=O)c1cccc(C(F)(F)F)c1 (centres unmarked) [3-TFMAP, 2-(methylamino)-1-(3-trifluoromethylphenyl)propan-1-one]
hSERT [1]
  IC50: 11300 ± 400 nM
hNET [2]
  IC50: 3000 ± 800 nM
hDAT
  IC50: 136000 ± 8000 nM
rNET; [13]
  EC50: 2700 ± 800 nM
rDAT [3]
  EC50: 610 ± 90 nM
rSERT; [14]
  EC50: 380 ± 60 nM
rSERT
  Fold more potent than methcathinone as [3H]5-HT releasing agent: 10 fold

## CNC(C)C(=O)c1ccccc1 (centres unmarked) [Methcathinone, reference compound]
hNET [4]
  IC50: 500 ± 100 nM
hSERT [5]
  IC50: 35000 ± 5000 nM
[6]
  Effect on extracellular 5-HT in nucleus accumbens: large dose-dependent increases
[7]; rat nucleus accumbens
  Potency as dopamine releasing agent relative to 5-HT releaser in vivo: about twice as potent
[7]
  Effect on extracellular dopamine in nucleus accumbens: large dose-dependent increases
rNET; [13]
  EC50: 20 ± 3 nM
rDAT [8]
  IC50: 360 ± 60 nM
rDAT [3]; read-out: DAT [3H]MPP+ release EC50, rat striatal synaptosomes, mean ±S.E.M.
  EC50: 20 ± 1 nM
rSERT; read-out: SERT [3H]5-HT release EC50, rat brain synaptosomes, mean ±S.E.M.
  EC50: 4000 ± 1000 nM

## CNC(C)C(=O)c1ccccc1C(F)(F)F (centres unmarked) [2-TFMAP, 2-(methylamino)-1-(2-tri-fluoromethylphenyl)propan-1-one]
hSERT [1]
  IC50: 239000 ± 13000 nM
hNET [2]
  IC50: 10000 ± 3000 nM
hDAT
  IC50: 689000 ± 160000 nM
rNET; [13]
  EC50: 2200 ± 300 nM
rDAT [3]
  EC50: 8000 ± 900 nM
rSERT; [14]
  EC50: 8400 ± 800 nM

## CNC(C)C(=O)c1cccc(Br)c1 (centres unmarked) [3-bromomethcathinone]
[9]
  Locomotor effects in vivo compared to methcathinone: fewer locomotor effects

## CNC(C)C(=O)c1ccc(Br)cc1 (centres unmarked) [4-bromomethcathinone]
[9]
  Locomotor effects in vivo compared to methcathinone: fewer locomotor effects

## [^3H]methcathinone
Human SERT
  Km: 0.244 µM

## CNC(C)C(=O)c1ccc(C)cc1 (centres unmarked) [mephedrone, 4-methylmethcathinone]
[10]
  Effect on DA release in nucleus accumbens: stimulated both 5-HT and DA release
[11]
  Effect on 5-HT release in nucleus accumbens: stimulated both 5-HT and DA release
[9]; 1 and 3 mg/kg, ref Baumann et al., 2012, Kehr et al. (2011)
  Effect on locomotor activity: dose-related locomotor stimulation

## CNC(C)C(=O)c1ccc(C(F)(F)F)cc1 (centres unmarked) [4-TFMAP, 2-(methylamino)-1-(4-trifluoromethylphenyl)propan-1-one]
hSERT [1]
  IC50: 4500 ± 600 nM
[6]; nucleus accumbens
  Potency on dialysate 5-HT relative to methcathinone: approximately 1/3
[6]
  Effect on extracellular 5-HT in nucleus accumbens: increased extracellular 5-HT; also recorded: dose-related increase in 5-HT efflux
hNET [2]
  IC50: 3000 ± 900 nM
[12]
  Effect on horizontal locomotor activity: no effect; also recorded: nor did it stimulate locomotor activity
[7]
  Effect on extracellular dopamine in nucleus accumbens: no effect; also recorded: did not stimulate dopamine release
hDAT
  IC50: 200000 ± 50000 nM
rNET; read-out: EC50 for [3H]MPP+ release at rNET
  EC50: 867 nM
rNET; [13]
  EC50: 900 ± 300 nM
rDAT [3]
  EC50: 2700 ± 300 nM
rSERT; EC50 for [3H]5-HT release at rSERT, rat brain synaptosomes
  EC50: 186 nM
rSERT; [14]
  EC50: 190 ± 30 nM
rSERT
  Fold more potent than methcathinone as [3H]5-HT releasing agent: 10 fold
